Test results from ChEMBL document CHEMBL1143073, “Benzoic acid derivatives, acetophenones, and anti-inflammatory constituents from Melicope semecarpifolia” (J Nat Prod, 2008).
In brackets after ≈: the same amount, converted by molar mass. Activity calls are given as the source filed them. The calls are words filed in the database; no cut-off is given here.

Tests used:
[1] = Antiinflammatory activity in human neutrophils assessed as inhibition of fMet-Leu-Phe/Cytochalasin B-induced superoxide anion generation; assay type: functional, cell-based; conditions: Neutrophil
Outline: (§1)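 Neutrophils isolated from venous blood of healthy adult volunteers (20–28 years) by dextran sedimentation, Ficoll Hypaque centrifugation and hypotonic erythrocyte lysis, >98% viable, held in Ca2+-free HBSS pH 7.4 at 4 °C. Cells given 0.5 mg/mL ferricytochrome c and 1 mM Ca2+, 37 °C 2 min, drug 5 min, cytochalasin B 1 µg/mL 3 min, then fMLP 100 nM 10 min. SOD-inhibitable (100 U/mL) reduction at 550 nm; n = 4.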

[2] = Antiinflammatory activity in human neutrophils assessed as inhibition of fMet-Leu-Phe/Cytochalasin B-induced elastase release; assay type: functional, cell-based; conditions: Neutrophil
Outline: (§2)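 Human volunteer neutrophils (6 × 10^5/mL) prepared by dextran sedimentation, Ficoll Hypaque gradient and hypotonic lysis, kept in Ca2+-free HBSS pH 7.4 at 4 °C. Elastase substrate MeO-Suc-Ala-Ala-Pro-Val-p-nitroanilide 100 µM added; cells equilibrated 2 min at 37 °C, drug 5 min, then fMLP 100 nM/cytochalasin B 0.5 µg/mL stimulation. Absorbance at 405 nm monitored continuously; n = 4.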

[3] = Antiinflammatory activity in human neutrophils assessed as inhibition of fMet-Leu-Phe/Cytochalasin B-induced elastase release at 10 ug/mL; assay type: functional, cell-based; conditions: Neutrophil; outline: as §2
[4] = Antiinflammatory activity in human neutrophils assessed as inhibition of fMet-Leu-Phe/Cytochalasin B-induced superoxide anion generation at 10 ug/mL; assay type: functional; conditions: Neutrophil; outline: as §1
Neutrophil [5] = experiment: Antiinflammatory activity in human neutrophils assessed as inhibition of superoxide anion generation at 10 ug/mL; assay type: functional, cell-based
Outline: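 Healthy-volunteer neutrophils (dextran/Ficoll isolation, Ca2+-free HBSS pH 7.4) supplemented with 0.5 mg/mL ferricytochrome c and 1 mM Ca2+. Equilibrated 2 min at 37 °C, drug 5 min, cytochalasin B 1 µg/mL 3 min, then fMLP 100 nM 10 min. SOD-inhibitable ferricytochrome c reduction read at 550 nm with stirring, difference ± SOD (100 U/mL). Percent inhibition, n = 4.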

Neutrophil [6] = experiment: Antiinflammatory activity in human neutrophils assessed as inhibition of elastase release at 10 ug/mL; assay type: functional, cell-based
Outline: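 Neutrophils from venous blood of healthy adult volunteers, isolated by dextran sedimentation, Ficoll Hypaque centrifugation and hypotonic erythrocyte lysis, kept in Ca2+-free HBSS pH 7.4 at 4 °C. Cells (6 × 10^5/mL) with MeO-Suc-Ala-Ala-Pro-Val-p-nitroanilide (100 µM), 2 min at 37 °C, drug 5 min, then fMLP (100 nM)/cytochalasin B (0.5 µg/mL). A405 monitored continuously. Percent inhibition, mean ± SEM, n = 4.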

IC50 [1] | IC50 [2] [µg/mL] | SMILES | inhibition at 10 µg/mL [3] [%] | further results
1.43 µg/mL | 1.69 (≈ 4.72 µM) | COc1cc(O)c2c(=O)c(OC)c(-c3ccc(OC)c(OC)c3)oc2c1 [RETUSIN] | – | –
1.2 µg/mL | 0.7 (≈ 2.23 µM) | COc1cc(O)c2c(=O)c(OC)c(-c3ccc(O)cc3)oc2c1 [KUMATAKENIN] | – | –
– | – | CC(=O)c1c(O)cc(OC/C=C(\C)CCC=C(C)C)c2c1OC(C)(C)C=C2 | 27.4 | inhibition at 10 µg/mL [4]: 21.4%
– | – | CC(=O)c1c(O)cc(OC/C=C(\C)CCC=C(C)C)c2c1OC(C)(CCC=C(C)C)C=C2 (stereo unspecified) | 26.6 | inhibition at 10 µg/mL [4]: 23.2%
8.02 µg/mL | – | CC(=O)c1c(OC/C=C(\C)CCC=C(C)C)cc(O)c(C(=O)O)c1O | 46.1 | –
1 µg/mL | 0.99 (≈ 2.88 µM) | COc1cc(O)c2c(=O)c(OC)c(-c3ccc(O)c(OC)c3)oc2c1 [PACHYPODOL] | – | –
– | – | CC(=O)c1c(O)cc(O)cc1OC/C=C(\C)CCC=C(C)C | – | Activity (Neutrophil [5]): Active; Activity (Neutrophil [6]): Active
0.73 µg/mL | 0.6 (≈ 1.87 µM) | CC(C)=CCC/C(C)=C/COc1cc(O)cc(O)c1C(=O)CO | – | –
– | – | CC[C@H](CC[C@@H](C)[C@H]1CC[C@H]2[C@@H]3C(=O)C=C4C[C@@H](O)CC[C@]4(C)[C@H]3CC[C@]12C)C(C)C | 7.48 | inhibition at 10 µg/mL [4]: 22.6%
– | – | O=S(=O)(F)Cc1ccccc1 [PHENYLMETHYLSULFONYLFLUORIDE] | – | IC50 [3]: 35.7 µM
3.75 µg/mL | 0.91 (≈ 2.84 µM) | CC(C)=CCC/C(C)=C/COc1cc(O)c(C(=O)CO)c(O)c1 | – | –
– | – | CC(=O)c1c(O)cc(OC/C=C(\C)CCC=C(C)C)c2c1OC(C)(C)[C@H](O)C2 | 28.7 | inhibition at 10 µg/mL [4]: 30.6%
6.62 µg/mL | 5.79 (≈ 16.6 µM) | CC(=O)c1c(O)cc(OC/C=C(\C)CCC=C(C)C)c(C(=O)O)c1O | – | –

SMILES | IC50 [1] | IC50 [2] [µg/mL] | inhibition at 10 µg/mL [3] [%] | further results
c1ccc2c(c1)[I+]c1ccccc1-2 [DIPHENYLENEIODONIUM] | 520 nM | – | – | –
